Assay type in all cases: functional
One assay deals with SH-SY5Y. Kind of assay: Cytotoxicity against human SH-SY5Y cells after 72 hrs by MTT assay. In short, it runs like this:
(§1)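 Human cell panel of fibroblasts (CCD25sk), neuroblastoma (SHSY5), pancreatic carcinoma (MiaPaca-2), breast adenocarcinoma (MCF-7), hepatocellular carcinoma (HepG2), melanoma (A2058) and lung carcinoma (A549), tested by colorimetric MTT viability read-out. Doxorubicin served as positive control, and results were expressed as CC50.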
Background: Formazan colour is commonly taken as a measure of viable cells.

Assay [1] can be described thus: Cytotoxicity against human CCD25sk cells after 72 hrs by MTT assay. In outline:
as §1

A further assay deals with HepG2. As to the kind of experiment: Cytotoxicity against human HepG2 cells after 72 hrs by MTT assay. To be noted: HepG2, 72 h. In short, it runs like this:
as §1

Another assay relates to A2058. As to the kind of experiment: Cytotoxicity against human A2058 cells after 72 hrs by MTT assay. To be noted: A2058, 72 h. In short, it runs like this: as §1
In the next assay the test system is A549. Kind of assay: Cytotoxicity against human A549 cells after 72 hrs by MTT assay. As to conditions: A549, 72 h. In outline: as §1
Another assay deals with MCF7. As to the kind of experiment: Cytotoxicity against human MCF7 cells after 72 hrs by MTT assay. To be noted: MCF7, 72 h. In short, it runs like this: as §1
The test system of another assay is MIA PaCa-2. Kind of assay: Cytotoxicity against human MIAPaCa2 cells after 72 hrs by MTT assay. To be noted: MIA PaCa-2, 72 h. In short, it runs like this:
as §1

A further assay has as its system HeLa. As to the kind of experiment: Cytotoxicity against human HeLa cells.

Each structure is given as a SMILES string.

On to `COc1cc(OC)c2c(=O)oc([C@@H](Cl)[C@@H](O)CCl)cc2c1` (relative stereo), for which, in the assay on SH-SY5Y, the cytotoxic concentration (CC50) (as a rule, the concentration giving 50% cytotoxicity) was determined as 36.2 µM.
As for `COc1cccc2c1C(=O)c1c(O)c3c(c(O)c1C2=O)C[C@@](O)(C(=O)CO)C[C@@H]3O[C@H]1C[C@H](N)[C@H](O)[C@H](C)O1` [DOXORUBICIN], the CC50 is 0.85 µM in assay [1]; 1.95 µM in the assay on HepG2; 1.79 µM in the assay on A2058; 10.5 µM in the assay with A549; 7 µM in the assay on MCF7; 0.7 µM in the assay on SH-SY5Y. Also, the CC50 with MIA PaCa-2 worked out at 2.97 µM.
On to `COc1cc(OC)c2c(=O)oc(C[C@@H](O)C(Cl)Cl)cc2c1`, for which the CC50 in assay [1] is 27 µM; in the assay with SH-SY5Y, 19.4 µM.
In turn, `COc1cc(O)c2c(=O)oc(C[C@@H](O)C(Cl)Cl)cc2c1` registered a CC50 in the assay with HeLa of 28 µM.
On to `COc1cc(OC)c2c(=O)oc([C@H](Cl)[C@@H](O)CCl)cc2c1` (relative stereo), for which, in the assay on SH-SY5Y, the CC50 turned out to be 39.2 µM.
